From ChEMBL document CHEMBL5107950, “Structure-based design of haloperidol analogues as inhibitors of acetyltransferase Eis from Mycobacterium tuberculosis to overcome kanamycin resistance” (RSC Med Chem, 2021)
Converted amounts (≈) assume the structure as drawn. The source made the active and inactive calls. The rule behind the calls is not given here.

How the values were obtained:
[1] = system: Mycobacterium tuberculosis variant bovis; test: Antibacterial activity against Mycobacterium bovis BCG ATCC 35734 assessed as inhibition of bacterial growth incubated upto 3 weeks hrs by resazurin dye based double-dilution method; format: functional; conditions: BCG ATCC 35734, 504 h
How it was run: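 Double-dilution broth MIC. Media: M. smegmatis, Mueller-Hinton; M. abscessus, 7H9 + 0.05% Tween80 + 0.4% glycerol; mc²6230, 7H9 + 0.05% tyloxapol, 0.5% glycerol, 10% OADC, 0.2% casamino acids, 24 µg/mL pantothenate; other mycobacteria, 7H9 + 0.05% Tween80, 0.4% glycerol, 10% ADC. Inoculum from agar set to 0.5 McFarland, then diluted 1:100.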

[2] = system: Mycobacterium tuberculosis variant bovis; test: Antibacterial activity against Mycobacterium bovis BCG ATCC 35734 in presence of clarithromycin by checkerboard assay; format: functional, organism-based
How it was run: (§1)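 Checkerboard in 96-well plates. Antibiotic two-fold serially diluted along columns, haloperidol derivative two-fold along rows. Bacteria prepared as for the MIC determination. MICs alone and in combination used to calculate FICI. At least duplicate independent trials.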

[3] = system: Mycobacterium tuberculosis variant bovis; test: Antibacterial activity against Mycobacterium bovis BCG ATCC 35734 in presence of clofazimine by checkerboard assay; format: functional, organism-based; how it was run: as §1
[4] = system: Mycobacterium tuberculosis variant bovis; test: Synergistic antibacterial activity against Mycobacterium bovis BCG ATCC 35734 in presence of spectinomycin by checkerboard assay; format: functional, organism-based; how it was run: as §1

SMILES	MIC [1] [µM]	also measured
Cc1ccc(S(=O)(=O)N2CCC(O)(c3ccc(Cl)cc3)CC2)cc1	> 62.5	
CC(C)(C)c1ccc(C(=O)CCCN2CCC(O)(c3ccc(Cl)cc3)CC2)cc1	3.9 (≈ 1.61 µg/mL)	
NNC(=O)c1ccncc1 [ISONIAZID]	≤ 1	
CC1CC(C)CN(CCCC(=O)c2ccc(C(C)(C)C)cc2)C1 (stereo not drawn)	31.3 (≈ 9.88 µg/mL)	
O=C(CCCN1CCC(O)(c2ccc(Cl)cc2)CC1)c1ccc(Cl)cc1 [CHLOROHALOPERIDOL]	62.5 (≈ 24.5 µg/mL)	Activity [2]: Active; Activity [3]: Active; Activity [4]: Active
Fc1ccc(OCCCN2CCC(c3ccccc3)CC2)cc1	> 62.5	
O=C(CCCN1CCC(O)(c2ccc(Br)cc2)CC1)c1ccc(Cl)cc1	15.6 (≈ 6.81 µg/mL)	Activity [2]: Active; Activity [3]: Active; Activity [4]: Active
CC(C)c1ccc(C(=O)CCCN2CCC(O)(c3ccc(Cl)cc3)CC2)cc1	1 (≈ 0.4 µg/mL)	
COc1ccc(C(=O)CCCN2CCC(O)(c3ccc(Br)cc3)CC2)cc1	62.5 (≈ 27 µg/mL)	
O=C(CCCN1CCCCC1)c1ccc(F)cc1 [PRIMAPERONE]	> 62.5	
O=C(CCCN1CCC(O)(c2ccc(Br)cc2)CC1)c1ccc(F)cc1 [BROMPERIDOL]	62.5 (≈ 26.3 µg/mL)	
Cc1ccc(C(=O)CCCN2CCC(O)(c3ccc(Cl)cc3)CC2)cc1	15.6 (≈ 5.8 µg/mL)	
O=C(CCCN1CCC(O)(c2ccc(Br)cc2)CC1)c1ccccc1	> 62.5	
O=C(CCCN1CC=C(c2ccc(Cl)cc2)CC1)c1ccc(F)cc1	15.6 (≈ 5.58 µg/mL)	
O=C(CCCN1CCC(O)(c2ccc(F)cc2)CC1)c1ccccc1	> 62.5	
CC(=O)CCCN1CCC(O)(c2ccc(Cl)cc2)CC1	> 62.5	
CC(C)(C)c1ccc(C(=O)CCCN2CCC(O)(c3ccc(Br)cc3)CC2)cc1	3.9 (≈ 1.79 µg/mL)	

SMILES	MIC [1] [µM]	also measured
CCc1ccc(C(=O)CCCN2CCC(O)(c3ccc(Cl)cc3)CC2)cc1	2 (≈ 0.772 µg/mL)	
O=C(CCCN1CCC(O)(c2ccc(F)cc2)CC1)c1ccc(F)cc1	> 62.5	
O=C(CCCN1CCC(O)(c2ccc(F)cc2)CC1)c1ccc(Cl)cc1	> 62.5	Activity [2]: Active; Activity [3]: Active; Activity [4]: Active
O=C(CCCN1CCC(O)CC1)c1ccc(F)cc1	> 62.5	
COc1ccc(C(=O)CCCN2CCC(O)(c3ccc(F)cc3)CC2)cc1	> 62.5	
O=C(CCCN1CCC(O)(c2ccc(Cl)cc2)CC1)c1ccccc1	62.5 (≈ 22.4 µg/mL)	
O=C(CCCN1CCC(c2ccc(Cl)cc2)CC1)c1ccc(F)cc1	62.5 (≈ 22.5 µg/mL)	
O=C(CCCN1CCC(O)(c2ccc(F)cc2)CC1)c1ccc(Br)cc1	62.5 (≈ 26.3 µg/mL)	
CC1CC(C)CN(CCCOc2ccc(F)cc2)C1 (stereo not drawn)	15.6 (≈ 4.14 µg/mL)	
CC(C)(C)c1ccc(C(=O)CCCN2CCC(O)(c3ccc(F)cc3)CC2)cc1	15.6 (≈ 6.2 µg/mL)	
O=C(CCCN1CCC(O)(c2ccc(Cl)cc2)CC1)c1ccc(Br)cc1	> 62.5	
COc1ccc(C(=O)CCCN2CCC(O)(c3ccc(Cl)cc3)CC2)cc1	> 62.5	
O=C(CCCN1CCC(O)(c2ccc(Cl)cc2)CC1)c1ccc(F)cc1 [HALOPERIDOL]	62.5 (≈ 23.5 µg/mL)	
O=C(CCCN1CCC(O)(c2ccc(Br)cc2)CC1)c1ccc(Br)cc1	> 62.5	
O=C(CCCN1CCC(O)(c2ccccc2)CC1)c1ccc(F)cc1	> 62.5	
O=C(CN1CCC(O)(c2ccc(Cl)cc2)CC1)c1ccc(F)cc1	> 62.5	
CC1CCCCN1CCCOc1ccc(F)cc1 (stereo not drawn)	3.9 (≈ 0.98 µg/mL)	
